The structures appear in SMILES notation.

The nature of series [1]: Cytotoxicity against human H9 cells by MTS assay. It counts as cell-based. For orientation: Tetrazolium dyes change colour on reduction, which living cells bring about.
The subject of another series is 293T. In words: Inhibition of full-length X4 tropic HIV-1 clone pNL4-3 Vif/human APOBEC3G complex transfected in human 293T cells measured at 50 uM after 48 hrs by GFP-based fluorescence assay relative to control. It counts as cell-based. A digest of the protocol: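 This was the primary screen in 293T cells co-transfected with HA-Vif and A3G-GFP plasmids (Lipofectamine 2000) and given a single compound concentration. DMSO-only wells and A3G-GFP-only transfected wells served as controls. GFP was read after 48 h. A3G-GFP MFI fold change was scored as −, none or <1; +, 1–2; ++, 2–3; +++, >3.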

Series [2] concerns Human immunodeficiency virus 1. Briefly: Antiviral activity against X4 tropic HIV-1 clone pNL4-3 infected in H9 cells assessed as reduction in p24 antigen after 4 days by ELISA. Particulars: Human immunodeficiency virus 1, pNL4-3, H9, 96 h. The format is functional, organism-based. On the technique in general: ELISA stands for enzyme-linked immunosorbent assay.

Broadly, the CC50 is the concentration giving 50% cytotoxicity. A high value points to better tolerance by the cells. In general, IC50 refers to the concentration that inhibits the measured activity by half. Regarding `CCN(CC)c1ccc(/C=C(\C#N)c2nc3cc(SC)ccc3[nH]2)cc1`, the CC50 in series [1] is over 50 µM. In the series with 293T, this molecule showed a fold change (FC) of 2. In addition, the IC50 in series [2] came out at 0.75 µM.
The corresponding values for `CCN(CC)c1ccc(/C=C(\C#N)c2nc3cc(Cl)c(Cl)cc3[nH]2)cc1` are over 50 µM, over 3 and 1.25 µM.
For `CCCN(CCC)c1ccc(/C=C(\C#N)c2nc3ccccc3[nH]2)cc1`, in that order: over 50 µM, 2 and 1.09 µM.
`N#C/C(=C\c1ccc2[nH]ccc2c1)c1nc2ccccc2[nH]1` had a cytotoxic concentration (CC50) in series [1] of over 50 µM. In addition, the fold change (FC) in the series on 293T is over 3. Besides, the 50% inhibitory concentration (IC50) in series [2] is 0.72 µM.
For `CC(C)c1ccc(/C=C(\C#N)c2nc3ccccc3[nH]2)cc1`, in that order: over 50 µM, under 1 and over 50 µM.
For `Cc1ccc(/C=C(\C#N)c2nc3ccccc3[nH]2)cc1`, in that order: over 50 µM, under 1 and over 50 µM.
The corresponding values for `CCN(CC)c1ccc(/C=C(\C#N)c2nc3ccccc3s2)cc1` are over 50 µM, over 3 and 5.92 µM.
In turn, `CCN(CC)c1ccc(/C=C(\C#N)c2nc3cccnc3[nH]2)cc1` displayed a CC50 in series [1] of over 50 µM. The fold change (FC) with 293T was 2. The concentration for half-maximal inhibition (IC50) in series [2] amounted to 3.58 µM.
Take `CCN(CCO)c1ccc(/C=C(\C#N)c2nc3ccccc3[nH]2)cc1`: in series [1], the CC50 is over 50 µM. The fold change (FC) with 293T worked out at 1. In addition, in series [2], the IC50 amounted to 6.11 µM.
The corresponding values for `CCc1ccc(/C=C(\C#N)c2nc3ccccc3[nH]2)cc1` are over 50 µM, under 1 and over 50 µM.
`CCN(CC)c1ccc2cc(-c3nc4ccccc4[nH]3)c(=O)oc2c1` returned a CC50 in series [1] of over 50 µM. Besides, the fold change (FC) with 293T is over 3. The IC50 in series [2] is 0.24 µM.
In series [1], `CN1CCN(c2ccc(/C=C(\C#N)c3nc4ccccc4[nH]3)cc2)CC1` gave a CC50 of over 50 µM. In addition, in the series with 293T, the fold change (FC) was under 1. In addition, the IC50 in series [2] is over 50 µM.
As for `CN(C)c1ccc(/C=C(\C#N)c2nc3ccccc3[nH]2)cc1`, in series [1], the CC50 is over 50 µM. In the series with 293T, the fold change (FC) is 2. Further, the IC50 in series [2] is 0.51 µM.
For `CCN(CC)c1cccc(/C=C(\C#N)c2nc3ccccc3[nH]2)c1`, in that order: over 50 µM, under 1 and over 50 µM.
For `CCN(CC)c1ccc(/C=C(\C#N)c2nc3cc(C(=O)O)ccc3[nH]2)cc1`, in that order: over 50 µM, 2 and over 50 µM.
For `CCN(CC)c1ccc(/C=C(\C#N)c2nc3cc(C(F)(F)F)ccc3[nH]2)cc1`, in that order: over 50 µM, 2 and 1.13 µM.
As for `CCN(CC)c1ccc(/C=C(\C#N)c2nc3ccccc3[nH]2)c(O)c1`, the CC50 in series [1] was over 50 µM. In addition, the fold change (FC) with 293T was over 3. Also, in series [2], the IC50 amounted to 1.5 µM.
The molecule `CC(C)N(c1ccc(/C=C(\C#N)c2nc3ccccc3[nH]2)cc1)C(C)C` returned a CC50 in series [1] of over 50 µM. The same molecule showed a fold change (FC) in the series on 293T of 2. The IC50 in series [2] stood at 3.3 µM.
In turn, `N#C/C(=C\c1ccc(N2CCOCC2)cc1)c1nc2ccccc2[nH]1` came in with a CC50 in series [1] of over 50 µM. Also, the fold change (FC) in the series with 293T was over 3. In series [2], the IC50 is over 50 µM.
In series [1], `CCN(CC)c1ccc(/C=C(\C#N)c2nc3cc(Cl)ccc3[nH]2)cc1` displayed a half-maximal cytotoxic concentration (CC50) of over 50 µM. Moreover, the fold change (FC) with 293T was determined as 2. Besides, the half-maximal inhibitory concentration (IC50) in series [2] is over 50 µM.
With `N#C/C(=C\c1ccc(-c2ccccc2)cc1)c1nc2ccccc2[nH]1`, in series [1], the CC50 was over 50 µM. The fold change (FC) in the series with 293T is under 1. The IC50 in series [2] is over 50 µM.
In turn, `CN(C)c1ccc(/C=C(\C#N)c2nc3ccccc3[nH]2)c(O)c1` registered a CC50 in series [1] of over 50 µM. The molecule also came in with a fold change (FC) with 293T of over 3. For the same molecule, the IC50 in series [2] is over 50 µM.
The molecule `CCN(CC)c1ccc(/C=C(\C#N)c2nc3ccccc3n2C2CC2)cc1` gave a CC50 in series [1] of over 50 µM. In the series with 293T, this molecule came in with a fold change (FC) of under 1. In addition, the IC50 in series [2] was over 50 µM.
Consider `COc1cc(/C=C(\C#N)c2nc3ccccc3[nH]2)ccc1N(C)C`, for which the CC50 in series [1] was over 50 µM. The molecule further registered a fold change (FC) with 293T of 1. Besides, the half-maximal inhibitory concentration (IC50) in series [2] was 0.29 µM.
As for `CCN(CC)c1ccc(/C=C(\C#N)c2nc3cc(C(C)(C)C)ccc3[nH]2)cc1`, the CC50 in series [1] was over 50 µM. For the same molecule, the fold change (FC) in the series on 293T was over 3. Also, the IC50 in series [2] came out at 1.04 µM.
The corresponding values for `CCN(CC)c1ccc(/C=C(\C#N)c2nc3cc(N(C)C)ccc3[nH]2)cc1` are over 50 µM, 1 and 2.68 µM.
The corresponding values for `N#C/C(=C\c1ccc2[nH]ncc2c1)c1nc2ccccc2[nH]1` are over 50 µM, 2 and 0.36 µM.
For `N#C/C(=C\c1ccc(N2CCCC2)cc1)c1nc2ccccc2[nH]1`, in that order: over 50 µM, under 1 and over 50 µM.
Turning to `CS(=O)(=O)c1ccc(/C=C(\C#N)c2nc3ccccc3[nH]2)cc1`, the CC50 in series [1] was over 50 µM. In the series on 293T, this molecule yielded a fold change (FC) of under 1. In addition, the IC50 in series [2] was over 50 µM.
As to `CCN(CC)c1ccc(/C=C(\C#N)c2nc3cc(OC)ccc3[nH]2)cc1`, the CC50 in series [1] is over 50 µM. Besides, the fold change (FC) in the series with 293T was 2. Besides, in series [2], the IC50 is 4.42 µM.
Take `CCN(CC)c1ccc(/C=C(\C#N)c2nc3ccccc3n2C)cc1`: the CC50 in series [1] was over 50 µM. Besides, the fold change (FC) with 293T was under 1. The IC50 in series [2] was over 50 µM.
Turning to `CCN(CC)c1ccc(/C=C(\C#N)c2nc3cc(F)ccc3[nH]2)cc1`, the CC50 in series [1] was over 50 µM. In addition, in the series on 293T, the fold change (FC) was over 3. Further, the concentration for half-maximal inhibition (IC50) in series [2] is over 50 µM.
As for `CCN(CC)c1ccc(/C=C(\C#N)c2nc3cc(C)c(C)cc3[nH]2)cc1`, the CC50 in series [1] is over 50 µM. Besides, in the series on 293T, the fold change (FC) was over 3. In series [2], the IC50 was found to be 1.64 µM.
The molecule `CCN(CC)c1ccc(/C=C(\C#N)c2nc3ccccc3o2)cc1` displayed a CC50 in series [1] of over 50 µM. This molecule showed a fold change (FC) in the series on 293T of 2. Also, the IC50 in series [2] was 2.38 µM.
The corresponding values for `CCN(CC)c1ccc(/C=C(\C#N)c2nc3cc(Br)ccc3[nH]2)cc1` are over 50 µM, 2 and over 50 µM.
The molecule `N#C/C(=C\c1ccc(C(=O)O)cc1)c1nc2ccccc2[nH]1` had a CC50 in series [1] of over 50 µM. In addition, the fold change (FC) in the series on 293T is under 1. Moreover, the IC50 in series [2] was over 50 µM.
`COc1ccc(/C=C(\C#N)c2nc3ccccc3[nH]2)cc1OC`: the CC50 in series [1] was over 50 µM. The molecule also yielded a fold change (FC) with 293T of 1. Further, the IC50 in series [2] is over 50 µM.
With `N#C/C(=C\c1ccc(-n2ccnc2)cc1)c1nc2ccccc2[nH]1`, the CC50 in series [1] is over 50 µM. The molecule also had a fold change (FC) in the series on 293T of under 1. The IC50 in series [2] is over 50 µM.
As for `CCN(CC)c1ccc(/C=C(\C#N)c2nc3ccccc3n2CC)cc1`, the CC50 in series [1] is over 50 µM. In the series on 293T, the fold change (FC) was under 1. The IC50 in series [2] was over 50 µM.

The record behind these values is ChEMBL document CHEMBL3407469, “Development of benzimidazole derivatives to inhibit HIV-1 replication through protecting APOBEC3G protein” (Eur J Med Chem, 2015).
